ChEMBL document CHEMBL1155469, “Peptide nucleic acids conjugated to short basic peptides show improved pharmacokinetics and antisense activity in adipose tissue” (J Med Chem, 2010)
Activity calls are given as the source filed them. The calls are words filed in the database; no cut-off is given here.

What was measured:
BCL1 = assay: Inhibition of PTEN expression in mouse BCL1 cells after 62 hrs by Western blotting; type: functional, cell-based; details: BCL1, 62 h
Procedure, shortened: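 BCL1 cells were grown in DMEM with 10% FBS at 37 °C, 5% CO2. Compound was delivered to 2×10^6 cells by electroporation (200 V, 1000 uF, 13 ohms), and cells were harvested 62 h later. Western blot of RIPA lysates used rabbit anti-PTEN and anti-CD40 (1:1000) with HRP secondary and ECL detection. PTEN was normalized to CD40. n=3, mean ± SD.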

Mus musculus [1] = assay: Toxicity in Balb/C mouse assessed as change in blood urea nitrogen levels at 10 to 40 mg/kg, ip administered thrice a week for 2 weeks measured 48 hrs after last dose; type: organism-based; design: dose 10-40 mg/kg, route intraperitoneal; details: in vivo
Procedure, shortened: (§1)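 Male Balb/c mice, 6–8 wk, n=4/group, received compound i.p. in PBS (10 ul/g) 3x/wk for 2 wk. Body weight was monitored throughout. At 48 h after the last dose, mice were anesthetized with isoflurane and bled by cardiac puncture. Serum AST, ALT, BUN, bilirubin, glucose and triglycerides were compared with the saline group. ALT rise below 2x normal was counted as absent.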

Mus musculus [2] = assay: Inhibition of PTEN expression in Balb/C mouse liver at 10 to 40 mg/kg, ip administered thrice a week for 2 weeks measured 48 hrs after last dose by Western blot analysis; type: functional, organism-based
Procedure, shortened: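 Male Balb/c mice, 6–8 wk, n=4/group, dosed i.p. in PBS 3x/wk for 2 wk and killed 48 h after the last dose. Tissue was homogenized in RIPA buffer with protease inhibitors, and protein was measured by Lowry assay. Lysates were run on 10% PAGE and blotted to PVDF. Blots were probed with rabbit anti-PTEN (1:1000) and HRP anti-rabbit (1:2500), with ECL detection.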

Mus musculus [3] = assay: Inhibition of PTEN expression in Balb/C mouse white adipose tissue assessed as upregulation of isoform lacking exon at 10 to 40 mg/kg, ip administered thrice a week for 2 weeks measured 48 hrs after last dose […]; type: functional, organism-based
Mus musculus [4] = assay: Toxicity in Balb/C mouse assessed as change in serum AST levels at 10 to 40 mg/kg, ip administered thrice a week for 2 weeks measured 48 hrs after last dose; type: organism-based; design: dose 10-40 mg/kg, route intraperitoneal; details: in vivo; procedure, shortened: as §1
Mus musculus [5] = assay: Toxicity in Balb/C mouse assessed as increase in spleen weight at 40 mg/kg, ip administered thrice a week for 2 weeks measured 48 hrs after last dose; type: organism-based; design: dose 40 mg/kg, route intraperitoneal; details: in vivo
Procedure, shortened: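 Male Balb/c mice, 6–8 wk, n=4/group, were dosed i.p. in PBS 3x/wk for 2 wk at 40 mg/kg. They were killed by cervical dislocation 48 h after the last dose. Spleen weight was taken at necropsy and compared with the saline-treated group.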

Mus musculus [6] = assay: Toxicity in Balb/C mouse assessed as change in serum glucose levels at 10 to 40 mg/kg, ip administered thrice a week for 2 weeks measured 48 hrs after last dose; type: organism-based; design: dose 10-40 mg/kg, route intraperitoneal; details: in vivo; procedure, shortened: as §1
Mus musculus [7] = assay: Toxicity in Balb/C mouse assessed as change in body weight at 10 to 40 mg/kg, ip administered thrice a week for 2 weeks measured 48 hrs after last dose; type: organism-based; design: dose 10-40 mg/kg, route intraperitoneal; details: in vivo; procedure, shortened: as §1
Mus musculus [8] = assay: Inhibition of PTEN expression in Balb/C mouse kidney at 10 to 40 mg/kg, ip administered thrice a week for 2 weeks measured 48 hrs after last dose
Mus musculus [9] = assay: Toxicity in Balb/C mouse assessed as change in serum bilirubin levels at 10 to 40 mg/kg, ip administered thrice a week for 2 weeks measured 48 hrs after last dose; type: organism-based; design: dose 10-40 mg/kg, route intraperitoneal; details: in vivo; procedure, shortened: as §1
Mus musculus [10] = assay: Inhibition of PTEN expression in Balb/C mouse white adipose tissue assessed as reduction of full length transcript at 10 to 40 mg/kg, ip administered thrice a week for 2 weeks measured 48 hrs after last dose […]; type: functional, organism-based
Mus musculus [11] = assay: Toxicity in Balb/C mouse assessed as change in serum triglyceride levels at 10 to 40 mg/kg, ip administered thrice a week for 2 weeks measured 48 hrs after last dose; type: organism-based; design: dose 10-40 mg/kg, route intraperitoneal; details: in vivo; procedure, shortened: as §1
Mus musculus [12] = assay: Toxicity in Balb/C mouse assessed as change in serum ALT levels at 10 to 40 mg/kg, ip administered thrice a week for 2 weeks measured 48 hrs after last dose; type: organism-based; design: dose 10-40 mg/kg, route intraperitoneal; details: in vivo; procedure, shortened: as §1

## Cc1cn(CC(=O)N(CCN)CC(=O)NCCN(CC(=O)NCCN(CC(=O)NCCN(CC(=O)NCCN(CC(=O)NCCN(CC(=O)NCCN(CC(=O)NCCN(CC(=O)NCCN(CC(=O)NCCN(CC(=O)NCCN(CC(=O)NCCN(CC(=O)NCCN(CC(=O)NCCN(CC(=O)NCCN(CC(=O)N[C@@H](CCCCN)C(N)=O)C(=O)Cn2cnc3c(=O)[nH]c(N)nc32)C(=O)Cn2cnc3c(N)ncnc32)C(=O)Cn2cnc3c(N)ncnc32)C(=O)Cn2cnc3c(N)ncnc32)C(=O)Cn2cnc3c(=O)[nH]c(N)nc32)C(=O)Cn2cnc3c(N)ncnc32)C(=O)Cn2cnc3c(=O)[nH]c(N)nc32)C(=O)Cn2cnc3c(N)ncnc32)C(=O)Cn2cc(C)c(=O)[nH]c2=O)C(=O)Cn2ccc(N)nc2=O)C(=O)Cn2ccc(N)nc2=O)C(=O)Cn2cnc3c(N)ncnc32)C(=O)Cn2ccc(N)nc2=O)C(=O)Cn2cc(C)c(=O)[nH]c2=O)c(=O)[nH]c1=O
BCL1
  IC50: 3 µM

## COCCO[C@@H]1[C@H](OP(=O)(S)OC[C@H]2O[C@@H](n3cc(C)c(=O)[nH]c3=O)C[C@@H]2OP(=O)(S)OC[C@H]2O[C@@H](n3cnc4c(N)ncnc43)[C@H](OCCOC)[C@@H]2OP(=O)(S)OC[C@H]2O[C@@H](n3cnc4c(=O)[nH]c(N)nc43)[C@H](OCCOC)[C@@H]2OP(=O)(S)OC[C@H]2O[C@@H](n3cnc4c(N)ncnc43)[C@H](OCCOC)[C@@H]2OP(=O)(S)OC[C@H]2O[C@@H](n3cnc4c(=O)[nH]c(N)nc43)[C@H](OCCOC)[C@@H]2OP(=O)(S)OC[C@H]2O[C@@H](n3cnc4c(N)ncnc43)[C@H](OCCOC)[C@@H]2OP(=O)(S)OC[C@H]2O[C@@H](n3cnc4c(N)ncnc43)[C@H](OCCOC)[C@@H]2OP(=O)(S)OC[C@H]2O[C@@H](n3cnc4c(N)ncnc43)[C@H](OCCOC)[C@@H]2OP(=O)(S)OC[C@H]2O[C@@H](n3cnc4c(=O)[nH]c(N)nc43)[C@H](OCCOC)[C@@H]2O)[C@@H](COP(=O)(S)O[C@H]2[C@@H](OCCOC)[C@H](n3ccc(N)nc3=O)O[C@@H]2COP(=O)(S)O[C@H]2[C@@H](OCCOC)[C@H](n3cnc4c(N)ncnc43)O[C@@H]2COP(=O)(S)O[C@H]2[C@@H](OCCOC)[C@H](n3ccc(N)nc3=O)O[C@@H]2COP(=O)(S)O[C@H]2C[C@H](n3cc(C)c(=O)[nH]c3=O)O[C@@H]2COP(=O)(S)O[C@H]2C[C@H](n3cc(C)c(=O)[nH]c3=O)O[C@@H]2COP(=O)(S)O[C@H]2C[C@H](n3cc(C)c(=O)[nH]c3=O)O[C@@H]2COP(=O)(S)O[C@H]2[C@@H](OCCOC)[C@H](n3cnc4c(=O)[nH]c(N)nc43)O[C@@H]2COP(=O)(S)O[C@H]2[C@@H](OCCOC)[C@H](n3cnc4c(N)ncnc43)O[C@@H]2COP(=O)(S)O[C@H]2C[C@H](n3cc(C)c(=O)[nH]c3=O)O[C@@H]2COP(=O)(S)O[C@H]2[C@@H](OCCOC)[C@H](n3cnc4c(N)ncnc43)O[C@@H]2CO)O[C@H]1n1ccc(N)nc1=O (some centres not stated)
BCL1
  IC50: 2.2 µM

## Cc1cn(CC(=O)N(CCNC(=O)CN(CCNC(=O)CN(CCNC(=O)CN(CCNC(=O)CN(CCNC(=O)CN(CCNC(=O)CN(CCN)C(=O)Cn2cnc3c(N)ncnc32)C(=O)Cn2cc(C)c(=O)[nH]c2=O)C(=O)Cn2cnc3c(N)ncnc32)C(=O)Cn2cnc3c(=O)[nH]c(N)nc32)C(=O)Cn2cc(C)c(=O)[nH]c2=O)C(=O)Cn2cc(C)c(=O)[nH]c2=O)CC(=O)NCCN(CC(=O)NCCN(CC(=O)NCCN(CC(=O)NCCN(CC(=O)NCCN(CC(=O)NCCN(CC(=O)NCCN(CC(=O)NCCN(CC(=O)N[C@@H](CCCCN)C(N)=O)C(=O)Cn2cnc3c(N)ncnc32)C(=O)Cn2cnc3c(=O)[nH]c(N)nc32)C(=O)Cn2cnc3c(N)ncnc32)C(=O)Cn2cc(C)c(=O)[nH]c2=O)C(=O)Cn2ccc(N)nc2=O)C(=O)Cn2ccc(N)nc2=O)C(=O)Cn2cnc3c(N)ncnc32)C(=O)Cn2ccc(N)nc2=O)c(=O)[nH]c1=O
BCL1
  IC50: 3.2 µM

## Cc1cn(CC(=O)N(CCNC(=O)CN(CCN)C(=O)Cn2ccc(N)nc2=O)CC(=O)NCCN(CC(=O)NCCN(CC(=O)NCCN(CC(=O)NCCN(CC(=O)NCCN(CC(=O)NCCN(CC(=O)NCCN(CC(=O)NCCN(CC(=O)NCCN(CC(=O)NCCN(CC(=O)NCCN(CC(=O)NCCN(CC(=O)NCCN(CC(=O)N[C@@H](CCCCN)C(N)=O)C(=O)Cn2cnc3c(N)ncnc32)C(=O)Cn2ccc(N)nc2=O)C(=O)Cn2cnc3c(N)ncnc32)C(=O)Cn2cc(C)c(=O)[nH]c2=O)C(=O)Cn2ccc(N)nc2=O)C(=O)Cn2cc(C)c(=O)[nH]c2=O)C(=O)Cn2cnc3c(N)ncnc32)C(=O)Cn2ccc(N)nc2=O)C(=O)Cn2cnc3c(N)ncnc32)C(=O)Cn2ccc(N)nc2=O)C(=O)Cn2cnc3c(=O)[nH]c(N)nc32)C(=O)Cn2cnc3c(N)ncnc32)C(=O)Cn2ccc(N)nc2=O)c(=O)[nH]c1=O
BCL1
  IC50: 1 µM

## Cc1cn(CC(=O)N(CCNC(=O)CN(CCNC(=O)CN(CCNC(=O)CN(CCNC(=O)CN(CCNC(=O)CN(CCNC(=O)CN(CCNC(=O)CN(CCNC(=O)CN(CCNC(=O)CN(CCNC(=O)CN(CCNC(=O)CN(CCNC(=O)[C@H](CCCCN)N(CCNC(=O)[C@H](CCCCN)NC(=O)[C@H](CCCCN)NC(=O)[C@H](CCCCN)NC(=O)[C@H](CCCCN)NC(=O)[C@H](CCCCN)NC(=O)[C@H](CCCCN)NC(=O)[C@H](CCCCN)NC(=O)[C@@H](N)CCCCN)C(=O)Cn2cc(C)c(=O)[nH]c2=O)C(=O)Cn2ccc(N)nc2=O)C(=O)Cn2cc(C)c(=O)[nH]c2=O)C(=O)Cn2cnc3c(N)ncnc32)C(=O)Cn2cnc3c(N)ncnc32)C(=O)Cn2ccc(N)nc2=O)C(=O)Cn2ccc(N)nc2=O)C(=O)Cn2cnc3c(N)ncnc32)C(=O)Cn2ccc(N)nc2=O)C(=O)Cn2cnc3c(N)ncnc32)C(=O)Cn2cc(C)c(=O)[nH]c2=O)C(=O)Cn2ccc(N)nc2=O)CC(=O)NCCN(CC(=O)NCCN(CC(=O)NCCN(CC(=O)N[C@@H](CCCCN)C(N)=O)C(=O)Cn2cnc3c(N)ncnc32)C(=O)Cn2cnc3c(=O)[nH]c(N)nc32)C(=O)Cn2ccc(N)nc2=O)c(=O)[nH]c1=O
Mus musculus [1]
  Activity: Non-toxic
Mus musculus [2]
  inhibition: inactive
Mus musculus [3]
  Activity: inactive
Mus musculus [4]
  Activity: Non-toxic
Mus musculus [5]
  Activity: 145%
Mus musculus [6]
  Activity: Non-toxic
Mus musculus [7]
  Activity: Non-toxic
Mus musculus [8]
  inhibition: inactive
Mus musculus [9]
  Activity: Non-toxic
Mus musculus [10]
  Activity: inactive
Mus musculus [11]
  Activity: Non-toxic
Mus musculus [12]
  Activity: Non-toxic

## Cc1cn(CC(=O)N(CCNC(=O)CN(CCNC(=O)CN(CCNC(=O)CN(CCNC(=O)CN(CCN)C(=O)Cn2cnc3c(N)ncnc32)C(=O)Cn2cnc3c(=O)[nH]c(N)nc32)C(=O)Cn2cc(C)c(=O)[nH]c2=O)C(=O)Cn2cc(C)c(=O)[nH]c2=O)CC(=O)NCCN(CC(=O)NCCN(CC(=O)NCCN(CC(=O)NCCN(CC(=O)NCCN(CC(=O)NCCN(CC(=O)NCCN(CC(=O)NCCN(CC(=O)NCCN(CC(=O)NCCN(CC(=O)N[C@@H](CCCCN)C(N)=O)C(=O)Cn2cnc3c(N)ncnc32)C(=O)Cn2cnc3c(=O)[nH]c(N)nc32)C(=O)Cn2cnc3c(N)ncnc32)C(=O)Cn2cnc3c(=O)[nH]c(N)nc32)C(=O)Cn2cnc3c(N)ncnc32)C(=O)Cn2cc(C)c(=O)[nH]c2=O)C(=O)Cn2ccc(N)nc2=O)C(=O)Cn2ccc(N)nc2=O)C(=O)Cn2cnc3c(N)ncnc32)C(=O)Cn2ccc(N)nc2=O)c(=O)[nH]c1=O
BCL1
  IC50: 2.4 µM
